ChEMBL document CHEMBL2046318, “Synthesis and biological evaluation of novel flavonols as potential anti-prostate cancer agents” (Eur J Med Chem, 2012)

Assays:
CWR22R [1] = experiment: Inhibition of prostate specific antigen expression in human 22Rv1 cells assessed as PSA protein level at 20 uM after 72 hrs by densitometry relative to untreated control; format: functional; design: scale not given: the % may be the effect or the level left
Summary of the method: (§1)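 22rv1 cells were seeded at 2 × 10^5 per well, left to adhere overnight, then treated for 72 h at 10 or 20 µM. Cells were lysed in NP-40/deoxycholate/SDS buffer with protease and phosphatase inhibitors. 15 µg protein was run on SDS-PAGE and blotted, then probed with AR, PSA and actin antisera and an HRP secondary. Bands were quantified by densitometry as % of vehicle control, mean of 3–5 replicates with SD.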

CWR22R [2] = experiment: Antiproliferative activity against human 22Rv1 cells incubated up to 144 hrs by Coulter particle count and size analyzer; format: functional, cell-based; details: 22Rv1, 144 h
Summary of the method: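 22rv1 cells in RPMI 1640 with 10% FBS were seeded at 5 × 10^3 per well, left to adhere overnight, then exposed to agents in DMSO (final DMSO <0.1%) for up to 144 h. Cells were trypsinised and counted on a Coulter counter. Cell number as % of DMSO control was plotted against log concentration at 144 h, and the IC50 was taken from the straight-line fit. Mean of 3–6 experiments.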

CWR22R [3] = experiment: Inhibition of androgen receptor expression in human 22Rv1 cells assessed as AR protein level at 20 uM after 72 hrs by densitometry relative to untreated control; format: functional; design: scale not given: the % may be the effect or the level left; summary of the method: as §1
CWR22R [4] = experiment: Inhibition of prostate specific antigen expression in human 22Rv1 cells assessed as PSA protein level at 10 uM after 72 hrs by densitometry relative to untreated control; format: functional; design: scale not given: the % may be the effect or the level left; summary of the method: as §1
CWR22R [5] = experiment: Inhibition of androgen receptor expression in human 22Rv1 cells assessed as AR protein level at 10 uM after 72 hrs by densitometry relative to untreated control; format: functional; design: scale not given: the % may be the effect or the level left; summary of the method: as §1
CWR22R [6] = experiment: Growth inhibition of human 22Rv1 cells at 0.01 uM incubated up to 144 hrs by Coulter particle count and size analyzer; format: functional; details: 22Rv1, 144 h, read-out: GI
CWR22R [7] = experiment: Growth inhibition of human 22Rv1 cells at 50 uM incubated up to 144 hrs by Coulter particle count and size analyzer; format: functional; details: 22Rv1, 144 h, read-out: GI
CWR22R [8] = experiment: Growth inhibition of human 22Rv1 cells at 0.1 uM incubated up to 144 hrs by Coulter particle count and size analyzer; format: functional; details: 22Rv1, 144 h, read-out: GI

SMILES: COc1ccc(-c2oc3cc(F)ccc3c(=O)c2O)cc1
- Activity (CWR22R [1]): 62%
- IC50 (CWR22R [2]): 7.1 µM
- Activity (CWR22R [3]): 104%
- Activity (CWR22R [4]): 70%
- Activity (CWR22R [5]): 112%

SMILES: COc1cc(-c2oc3ccccc3c(=O)c2O)cc(OC)c1OC
- Activity (CWR22R [1]): 23%
- IC50 (CWR22R [2]): 3.1 µM
- Activity (CWR22R [3]): 62%
- Activity (CWR22R [4]): 21%
- Activity (CWR22R [5]): 96%

SMILES: COc1cc(OC)cc(-c2oc3ccccc3c(=O)c2O)c1
- Activity (CWR22R [1]): 109%
- IC50 (CWR22R [2]): 12.4 µM
- Activity (CWR22R [3]): 72%
- Activity (CWR22R [4]): 133%
- Activity (CWR22R [5]): 74%

SMILES: COc1ccc(-c2oc3cc(F)cc(F)c3c(=O)c2O)cc1OC
- Activity (CWR22R [1]): 88%
- IC50 (CWR22R [2]): 7.4 µM
- Activity (CWR22R [3]): 94%
- Activity (CWR22R [4]): 78%
- Activity (CWR22R [5]): 110%

SMILES: COc1ccc(-c2oc3cc(F)ccc3c(=O)c2O)cc1OC
- Activity (CWR22R [1]): 70%
- IC50 (CWR22R [2]): > 40 µM
- Activity (CWR22R [3]): 120%
- Activity (CWR22R [4]): 78%
- Activity (CWR22R [5]): 129%

SMILES: O=c1c(O)c(-c2ccc(O)c(O)c2)oc2cc(O)cc(O)c12 [QUERCETIN]
- Activity (CWR22R [1]): 31%
- IC50 (CWR22R [2]): 15.5 µM
- Activity (CWR22R [3]): 120%
- Activity (CWR22R [4]): 40%
- Activity (CWR22R [5]): 114%

SMILES: O=c1c(O)c(-c2ccc(O)cc2)oc2cc(O)ccc12 [RESOKAEMPFEROL]
- Activity (CWR22R [1]): 39%
- IC50 (CWR22R [2]): 30.2 µM
- Activity (CWR22R [3]): 125%
- Activity (CWR22R [4]): 47%
- Activity (CWR22R [5]): 141%

SMILES: COc1cc(-c2oc3ccccc3c(=O)c2OC)cc(OC)c1OC
- Activity (CWR22R [1]): 149%
- IC50 (CWR22R [2]): 2.6 µM
- Activity (CWR22R [3]): 80%
- Activity (CWR22R [4]): 167%
- Activity (CWR22R [5]): 94%

SMILES: O=c1c(O)c(-c2ccc(O)c(O)c2)oc2cc(O)ccc12 [FISETIN]
- Activity (CWR22R [1]): 44%
- IC50 (CWR22R [2]): 25.9 µM
- Activity (CWR22R [3]): 101%
- Activity (CWR22R [4]): 51%
- Activity (CWR22R [5]): 109%

SMILES: O=c1c(O)c(-c2cc(O)c(O)c(O)c2)oc2cc(O)ccc12 [ROBINETIN]
- Activity (CWR22R [1]): 111%
- IC50 (CWR22R [2]): 7.1 µM
- Activity (CWR22R [3]): 102%
- Activity (CWR22R [4]): 69%
- Activity (CWR22R [5]): 84%

SMILES: O=c1c(O)c(-c2ccc(O)cc2)oc2cc(F)ccc12
- Activity (CWR22R [1]): 3%
- IC50 (CWR22R [2]): 8.4 µM
- Activity (CWR22R [3]): 64%
- Activity (CWR22R [4]): 32%
- Activity (CWR22R [5]): 129%

SMILES: O=c1c(O)c(-c2ccc(O)c(O)c2)oc2cc(F)ccc12
- Activity (CWR22R [1]): 18%
- IC50 (CWR22R [2]): 9.2 µM
- Activity (CWR22R [3]): 59%
- Activity (CWR22R [4]): 21%
- Activity (CWR22R [5]): 108%

SMILES: O=c1c(O)c(-c2ccccc2)oc2ccccc12 [FLAVONOL]
- Activity (CWR22R [1]): 80%
- IC50 (CWR22R [2]): 14.9 µM
- Activity (CWR22R [3]): 92%
- Activity (CWR22R [4]): 124%
- Activity (CWR22R [5]): 100%

SMILES: O=c1c(O)c(-c2cc(O)c(O)c(O)c2)oc2cc(O)cc(O)c12 [MYRICETIN]
- Activity (CWR22R [1]): 121%
- IC50 (CWR22R [2]): 13.1 µM
- Activity (CWR22R [3]): 114%
- Activity (CWR22R [4]): 110%
- Activity (CWR22R [5]): 119%

SMILES: O=c1c(O)c(-c2cc(O)c(O)c(O)c2)oc2cc(F)cc(F)c12
- Activity (CWR22R [1]): 132%
- IC50 (CWR22R [2]): 6.3 µM
- Activity (CWR22R [3]): 90%
- Activity (CWR22R [4]): 134%
- Activity (CWR22R [5]): 118%

SMILES: COc1cc(-c2oc3ccccc3c(=O)c2F)cc(OC)c1OC
- Activity (CWR22R [1]): 63%
- IC50 (CWR22R [2]): > 40 µM
- Activity (CWR22R [3]): 125%
- inhibition of growth at 0.01 µM (CWR22R [6]): 18%
- Activity (CWR22R [4]): 63%
- Activity (CWR22R [5]): 110%
- inhibition of growth at 50 µM (CWR22R [7]): 48%
- inhibition of growth at 0.1 µM (CWR22R [8]): 46%

SMILES: COc1cccc(-c2oc3ccccc3c(=O)c2O)c1
- Activity (CWR22R [1]): 13%
- IC50 (CWR22R [2]): 5.3 µM
- Activity (CWR22R [3]): 23%
- Activity (CWR22R [4]): 27%
- Activity (CWR22R [5]): 64%

SMILES: COc1cc(-c2oc3cc(F)cc(F)c3c(=O)c2O)cc(OC)c1OC
- Activity (CWR22R [1]): 68%
- IC50 (CWR22R [2]): 5.9 µM
- Activity (CWR22R [3]): 103%
- Activity (CWR22R [4]): 95%
- Activity (CWR22R [5]): 100%

SMILES: COc1ccc(-c2oc3cc(F)cc(F)c3c(=O)c2O)cc1
- Activity (CWR22R [1]): 66%
- IC50 (CWR22R [2]): 15.8 µM
- Activity (CWR22R [3]): 111%
- Activity (CWR22R [4]): 85%
- Activity (CWR22R [5]): 115%

SMILES: COc1ccc(-c2oc3ccccc3c(=O)c2O)cc1
- Activity (CWR22R [1]): 115%
- IC50 (CWR22R [2]): 30.5 µM
- Activity (CWR22R [3]): 61%
- Activity (CWR22R [4]): 127%
- Activity (CWR22R [5]): 71%

SMILES: COc1ccc(-c2oc3ccccc3c(=O)c2O)cc1OC [3-HYDROXY-3',4'-DIMETHOXYFLAVONE]
- Activity (CWR22R [1]): 56%
- IC50 (CWR22R [2]): 12.3 µM
- Activity (CWR22R [3]): 81%
- Activity (CWR22R [4]): 61%
- Activity (CWR22R [5]): 63%

SMILES: O=c1c(O)c(-c2ccc(O)cc2)oc2cc(F)cc(F)c12
- Activity (CWR22R [1]): 33%
- IC50 (CWR22R [2]): 28.7 µM
- Activity (CWR22R [3]): 96%
- Activity (CWR22R [4]): 77%
- Activity (CWR22R [5]): 136%

SMILES: COc1cc(-c2oc3cc(F)ccc3c(=O)c2O)cc(OC)c1OC
- Activity (CWR22R [1]): 22%
- IC50 (CWR22R [2]): 4 µM
- Activity (CWR22R [3]): 75%
- Activity (CWR22R [4]): 37%
- Activity (CWR22R [5]): 112%

SMILES: O=c1c(O)c(-c2cc(O)c(O)c(O)c2)oc2ccccc12
- Activity (CWR22R [1]): 109%
- IC50 (CWR22R [2]): 7.7 µM
- Activity (CWR22R [3]): 89%
- Activity (CWR22R [4]): 110%
- Activity (CWR22R [5]): 94%

SMILES: O=c1c(O)c(-c2cc(O)c(O)c(O)c2)oc2cc(F)ccc12
- Activity (CWR22R [1]): 106%
- IC50 (CWR22R [2]): 11.6 µM
- Activity (CWR22R [3]): 94%
- Activity (CWR22R [4]): 111%
- Activity (CWR22R [5]): 100%

SMILES: COc1cc(-c2oc3ccc(F)cc3c(=O)c2O)cc(OC)c1OC
- Activity (CWR22R [1]): 5%
- IC50 (CWR22R [2]): 3.3 µM
- Activity (CWR22R [3]): 75%
- Activity (CWR22R [4]): 14%
- Activity (CWR22R [5]): 91%

SMILES: O=c1c(O)c(-c2ccc(O)c(O)c2)oc2cc(F)cc(F)c12
- Activity (CWR22R [1]): 22%
- IC50 (CWR22R [2]): 16.3 µM
- Activity (CWR22R [3]): 86%
- Activity (CWR22R [4]): 61%
- Activity (CWR22R [5]): 116%

SMILES: O=c1c(O)c(-c2ccc(O)cc2)oc2cc(O)cc(O)c12 [KAEMPFEROL]
- Activity (CWR22R [1]): 37%
- IC50 (CWR22R [2]): > 40 µM
- Activity (CWR22R [3]): 131%
- Activity (CWR22R [4]): 33%
- Activity (CWR22R [5]): 128%
